Measured values as given in ChEMBL document CHEMBL1909618, “Non-steroidal dissociated glucocorticoid agonists: indoles as A-ring mimetics and function-regulating pharmacophores” (Bioorg Med Chem Lett, 2011).

Columns and labels:
[1] = target: T1, Glucocorticoid receptor (Homo sapiens) (UniProt P04150); test: Agonist activity at glucocorticoid receptor in HFF assessed as inhibition of IL1-induced IL-6 production after 18 to 24 hrs relative to Dexamethasone; format: functional
T1 sequence (whole entry): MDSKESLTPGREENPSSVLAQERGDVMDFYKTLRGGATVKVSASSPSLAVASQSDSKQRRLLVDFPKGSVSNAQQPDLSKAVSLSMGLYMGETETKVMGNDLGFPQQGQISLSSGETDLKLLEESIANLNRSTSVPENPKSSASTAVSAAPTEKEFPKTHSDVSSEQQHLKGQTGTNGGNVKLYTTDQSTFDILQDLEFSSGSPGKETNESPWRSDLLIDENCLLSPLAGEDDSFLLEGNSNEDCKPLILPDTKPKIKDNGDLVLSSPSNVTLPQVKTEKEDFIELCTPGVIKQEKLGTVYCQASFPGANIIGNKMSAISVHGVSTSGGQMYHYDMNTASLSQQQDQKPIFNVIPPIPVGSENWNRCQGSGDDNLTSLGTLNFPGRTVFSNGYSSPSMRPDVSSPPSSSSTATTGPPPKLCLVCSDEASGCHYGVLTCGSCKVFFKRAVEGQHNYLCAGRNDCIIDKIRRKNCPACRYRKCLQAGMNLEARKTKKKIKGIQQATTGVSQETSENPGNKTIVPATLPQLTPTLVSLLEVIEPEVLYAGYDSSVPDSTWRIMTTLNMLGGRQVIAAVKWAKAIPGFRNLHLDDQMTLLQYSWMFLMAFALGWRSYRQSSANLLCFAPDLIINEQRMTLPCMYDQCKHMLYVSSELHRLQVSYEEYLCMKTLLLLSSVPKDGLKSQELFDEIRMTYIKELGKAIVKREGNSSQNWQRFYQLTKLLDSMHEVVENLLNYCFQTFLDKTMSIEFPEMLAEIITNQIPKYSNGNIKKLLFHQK
How it was run: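 Human foreskin fibroblasts stimulated with IL-1 (1 ng/mL) in the presence of test compound, incubated at 37 °C for 18–24 h. IL-6 in the culture medium was quantified by electrochemiluminescence, DELFIA or ELISA. IC50 and % maximal efficacy were reported.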

Glucocorticoid receptor [2] = target: T2, Glucocorticoid receptor (Homo sapiens, UniProt P04150); test: Transactivation activity of glucocorticoid receptor in HFF assessed as induction of aromatase activity by measuring beta-estradiol activity after 18 to 24 hrs by ELISA
T2 sequence (P04150 whole entry): T1 sequence (whole entry)

[3] = target: T1, Glucocorticoid receptor (Homo sapiens); test: Transactivation activity of glucocorticoid receptor in HFF assessed as induction of aromatase activity by measuring beta-estradiol activity after 18 to 24 hrs by ELISA relative to Dexamethasone
Glucocorticoid receptor [4] = target: T2, Glucocorticoid receptor; test: Displacement of tetramethylrhodamine-labeled Dexamethasone from human recombinant glucocorticoid receptor expressed in baculovirus infected insect cells by fluorescence polarization assay
Progesterone receptor = target: T3, Progesterone receptor (Homo sapiens, UniProt P06401); test: Displacement of tetramethylrhodamine-labeled RU-486 from human recombinant progesterone receptor expressed in baculovirus infected insect cells by fluorescence polarization assay
T3 sequence (P06401 whole entry): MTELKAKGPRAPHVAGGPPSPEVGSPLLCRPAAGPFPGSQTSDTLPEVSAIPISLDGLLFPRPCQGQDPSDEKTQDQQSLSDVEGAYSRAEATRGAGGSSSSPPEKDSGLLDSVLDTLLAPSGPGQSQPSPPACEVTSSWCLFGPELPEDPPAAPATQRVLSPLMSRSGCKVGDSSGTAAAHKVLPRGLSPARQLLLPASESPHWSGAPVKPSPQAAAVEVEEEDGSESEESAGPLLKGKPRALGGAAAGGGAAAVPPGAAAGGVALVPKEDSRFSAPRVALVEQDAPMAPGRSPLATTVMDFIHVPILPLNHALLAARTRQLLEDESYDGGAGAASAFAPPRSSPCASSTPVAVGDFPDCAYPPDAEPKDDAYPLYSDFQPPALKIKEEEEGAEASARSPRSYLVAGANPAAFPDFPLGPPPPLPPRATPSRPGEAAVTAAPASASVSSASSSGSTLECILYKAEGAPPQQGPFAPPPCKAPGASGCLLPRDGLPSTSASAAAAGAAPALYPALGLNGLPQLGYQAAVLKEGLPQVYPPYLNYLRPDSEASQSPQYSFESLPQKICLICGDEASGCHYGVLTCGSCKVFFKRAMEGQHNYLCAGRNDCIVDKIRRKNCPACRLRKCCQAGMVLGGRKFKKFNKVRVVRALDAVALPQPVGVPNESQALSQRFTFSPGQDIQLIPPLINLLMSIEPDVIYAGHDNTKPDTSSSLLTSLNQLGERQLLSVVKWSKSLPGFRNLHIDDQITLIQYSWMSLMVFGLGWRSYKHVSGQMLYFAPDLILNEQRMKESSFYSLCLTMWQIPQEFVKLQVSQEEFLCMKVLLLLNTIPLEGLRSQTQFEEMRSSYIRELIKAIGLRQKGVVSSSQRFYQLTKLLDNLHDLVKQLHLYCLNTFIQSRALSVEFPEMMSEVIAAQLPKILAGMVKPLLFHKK
How it was run: (§1)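 Fluorescence polarization competition assays with recombinant human receptors in lysates of baculovirus-infected insect cells. Reactions contained 1% DMSO and ran 1 h at room temperature.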

[5] = target: T4, Mineralocorticoid receptor (Homo sapiens, UniProt P08235); test: Displacement of tetramethylrhodamine-labeled Dexamethasone from human recombinant mineralocorticoid receptor expressed in baculovirus infected insect cells by fluorescence polarization assay; how it was run: as §1
T4 sequence (P08235 whole entry): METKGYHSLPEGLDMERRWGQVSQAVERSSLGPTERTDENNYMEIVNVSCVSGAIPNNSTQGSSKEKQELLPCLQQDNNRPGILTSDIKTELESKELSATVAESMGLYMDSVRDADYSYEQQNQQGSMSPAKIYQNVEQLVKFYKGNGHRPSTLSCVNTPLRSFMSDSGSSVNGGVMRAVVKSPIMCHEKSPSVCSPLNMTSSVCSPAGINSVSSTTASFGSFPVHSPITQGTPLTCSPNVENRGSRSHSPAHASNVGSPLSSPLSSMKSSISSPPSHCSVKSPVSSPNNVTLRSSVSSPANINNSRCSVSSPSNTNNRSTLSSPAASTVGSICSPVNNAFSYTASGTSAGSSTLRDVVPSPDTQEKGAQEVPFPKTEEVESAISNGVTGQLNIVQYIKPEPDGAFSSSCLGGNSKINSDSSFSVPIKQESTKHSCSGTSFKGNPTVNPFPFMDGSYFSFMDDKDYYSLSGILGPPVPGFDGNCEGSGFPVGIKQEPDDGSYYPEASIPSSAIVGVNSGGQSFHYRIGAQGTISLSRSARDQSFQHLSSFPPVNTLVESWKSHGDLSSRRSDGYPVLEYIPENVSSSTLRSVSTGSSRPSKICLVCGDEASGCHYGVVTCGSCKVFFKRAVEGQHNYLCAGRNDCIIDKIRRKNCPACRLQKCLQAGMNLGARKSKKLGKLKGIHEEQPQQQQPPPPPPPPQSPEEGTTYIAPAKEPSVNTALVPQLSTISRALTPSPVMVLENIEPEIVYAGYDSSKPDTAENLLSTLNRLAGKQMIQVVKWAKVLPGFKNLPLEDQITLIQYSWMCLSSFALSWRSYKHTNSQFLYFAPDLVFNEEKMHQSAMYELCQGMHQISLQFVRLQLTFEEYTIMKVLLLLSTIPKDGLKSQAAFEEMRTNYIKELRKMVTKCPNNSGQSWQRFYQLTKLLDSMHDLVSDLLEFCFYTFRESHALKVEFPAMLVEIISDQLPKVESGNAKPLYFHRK

Glucocorticoid receptor [6] = target: T2, Glucocorticoid receptor; test: Agonist activity at glucocorticoid receptor in HFF assessed as inhibition of IL1-induced IL-6 production after 18 to 24 hrs; format: functional

| Efficacy [1] | EC50 (Glucocorticoid receptor [2]; read-out: EC50) | Efficacy [3] | IC50 (Glucocorticoid receptor [4]) | IC50 (Progesterone receptor) | IC50 [5] | IC50 (Glucocorticoid receptor [6]) | EC50 (Glucocorticoid receptor [2]) | Structure (SMILES) |
| --- | --- | --- | --- | --- | --- | --- | --- | --- |
| 20% | > 2000 nM | 20% | > 2000 nM | 1200 nM | 1100 nM | > 2000 nM | – | COc1ccc(F)cc1C(C)(C)C[C@](O)(Cc1cc2ccccc2[nH]1)C(F)(F)F |
| – | > 2000 nM | – | 77 nM | 1600 nM | 910 nM | > 2000 nM | – | COc1ccc(F)cc1C(C)(C)CC(O)(Cc1cc2ccc(C(F)(F)F)cc2[nH]1)C(F)(F)F (racemic) |
| 30% | > 2000 nM | – | 27 nM | > 2000 nM | 1420 nM | > 2000 nM | – | COc1ccc(F)cc1C(C)(C)CC(O)(Cc1cc2cccc(C#N)c2[nH]1)C(F)(F)F (racemic) |
| 84% | 94 nM | 98% | 24 nM | 405 nM | 405 nM | 78 nM | – | COc1ccc(F)cc1C(C)(C)CC(O)(Cc1cc2cc(F)ccc2[nH]1)C(F)(F)F (racemic) |
| 77% | 640 nM | 65% | 290 nM | > 2000 nM | > 2000 nM | 191 nM | – | COc1ccc(F)cc1C(C)(C)CC(O)(Cc1cc2cc(C(F)(F)F)ccc2[nH]1)C(F)(F)F (racemic) |
| 70% | – | 30% | 160 nM | > 2000 nM | > 2000 nM | 290 nM | Not Active | COc1ccc(F)cc1C(C)(C)CC(O)(Cc1cc2c(C(F)(F)F)cccc2[nH]1)C(F)(F)F (racemic) |
| 88% | 45 nM | 99% | 32 nM | 415 nM | 585 nM | 16 nM | – | CC(C)(CC(O)(Cc1cc2ccccc2[nH]1)C(F)(F)F)c1cc(Br)cc2c1OCC2 (racemic) |
| 75% | 473 nM | 89% | 15 nM | 930 nM | 435 nM | 36 nM | – | COc1ccc(F)cc1C(C)(C)CC(O)(Cc1cc2cccc(F)c2[nH]1)C(F)(F)F (racemic) |
| 95% | 16 nM | 105% | 10 nM | 145 nM | 240 nM | 7 nM | – | Cc1cc2c(c(C(C)(C)CC(O)(Cc3cc4ccccc4[nH]3)C(F)(F)F)c1)OCC2 (racemic) |
| – | – | – | – | > 2000 nM | – | – | – | C[C@@H]1C[C@H]2[C@@H]3CCC4=CC(=O)C=C[C@]4(C)[C@@]3(F)[C@@H](O)C[C@]2(C)[C@@]1(O)C(=O)CO [DEXAMETHASONE] |
| 94% | 33 nM | 84% | 30 nM | 265 nM | 350 nM | 29 nM | – | COc1ccc(F)cc1C(C)(C)CC(O)(Cc1cc2ccc(F)cc2[nH]1)C(F)(F)F (racemic) |
| 83% | 311 nM | 103% | 19 nM | 225 nM | 400 nM | 10 nM | – | CC(C)(CC(O)(Cc1cc2ccccc2[nH]1)C(F)(F)F)c1cccc2c1OCC2 (racemic) |
| 91% | 9 nM | 110% | 30 nM | 350 nM | 415 nM | 6 nM | – | COc1ccc(F)cc1C(C)(C)CC(O)(Cc1cc2c(C)cccc2[nH]1)C(F)(F)F (racemic) |
| – | > 2000 nM | – | 120 nM | 1750 nM | 1650 nM | > 2000 nM | – | COc1ccc(F)cc1C(C)(C)CC(O)(Cc1cc2cccc(C(F)(F)F)c2[nH]1)C(F)(F)F (racemic) |
| 86% | 230 nM | 104% | 66 nM | 1800 nM | 1250 nM | 113 nM | – | COc1ccc(F)cc1C(C)(C)CC(O)(Cc1cc2cc(C)ccc2[nH]1)C(F)(F)F (racemic) |
| 90% | 125 nM | 98% | 8 nM | 255 nM | 265 nM | 21 nM | – | CC(C)(CC(O)(Cc1cc2ccccc2[nH]1)C(F)(F)F)c1cc(F)cc2c1OCC2 (racemic) |
| 60% | 976 nM | 70% | 38 nM | 1250 nM | 720 nM | 334 nM | – | COc1ccc(F)cc1C(C)(C)CC(O)(Cc1cc2ccc(C)cc2[nH]1)C(F)(F)F (racemic) |
| 26% | > 2000 nM | 26% | 56 nM | 1450 nM | 1040 nM | > 2000 nM | – | COc1ccc(F)cc1C(C)(C)CC(O)(Cc1cc2cccc(C)c2[nH]1)C(F)(F)F (racemic) |
| – | – | – | 405 nM | 1400 nM | 405 nM | – | – | CC(C)(C[C@](O)(Cc1cc2ccc(C#N)cc2[nH]1)C(F)(F)F)c1cc(S(C)(=O)=O)cc2c1OCC2 |
